SMILES strings stand for the structures.

The first assay deals with Glycogen synthase kinase-3 beta (Homo sapiens, UniProt P49841). Description: Inhibition of recombinant GSK3-beta by ELISA. Background: ELISA stands for enzyme-linked immunosorbent assay.
Chain of Glycogen synthase kinase-3 beta (P49841 whole entry): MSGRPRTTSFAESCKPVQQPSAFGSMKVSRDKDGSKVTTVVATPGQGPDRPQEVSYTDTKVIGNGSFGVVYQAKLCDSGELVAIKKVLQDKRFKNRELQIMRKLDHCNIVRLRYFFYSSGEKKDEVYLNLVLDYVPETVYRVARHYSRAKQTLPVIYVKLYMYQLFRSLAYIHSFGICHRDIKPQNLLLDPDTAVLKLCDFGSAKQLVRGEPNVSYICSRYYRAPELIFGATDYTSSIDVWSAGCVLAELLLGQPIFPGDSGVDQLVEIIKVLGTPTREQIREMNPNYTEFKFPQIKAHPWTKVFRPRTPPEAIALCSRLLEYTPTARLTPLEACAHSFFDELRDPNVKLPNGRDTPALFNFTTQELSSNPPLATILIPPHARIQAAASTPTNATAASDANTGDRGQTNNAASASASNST
The IC50 is the concentration that inhibits the measured activity by half. As for `O=C1NC(=O)/C(=C/c2ccc(Cl)cc2)N1`, the IC50 is 18.2 µM.

Regarding `CCSc1ccc(/C=C2\NC(=O)NC2=O)cc1`, the concentration for half-maximal inhibition (IC50) came out at 7.8 µM.

Regarding `O=C1NC(=O)/C(=C/c2ccc(O)cc2)N1` [4-HYDROXYPHENYLMETHYLENE HYDANTOIN], the IC50 was found to be 13.7 µM.

Turning to `O[C@]12C=C(c3nccc4c3[nH]c3ccccc34)[C@@H]3CCN(CCCC/C=C\CC1)C[C@@]31C[C@@H]3/C=C\CCCCN3[C@H]12` [MANZAMINE A], the IC50 worked out at 12.3 µM.

Take `O=C1NC(=O)/C(=C/c2ccc(-c3cccs3)cc2)N1`: the IC50 was determined as 13.5 µM.

On to `O=C1NC(=O)/C(=C/c2ccc(-c3ccsc3)cc2)N1`, for which the IC50 worked out at 6.4 µM.

Consider `CCN(CC)c1ccc(/C=C2\NC(=O)NC2=O)cc1`, for which the IC50 was 4.2 µM.

As for `CSc1ccc(/C=C2\NC(=O)NC2=O)cc1`, the IC50 turned out to be 6.9 µM.

The next assay concerns Rattus norvegicus. Description: Antihyperglycemic activity in ip dosed Sprague-Dawley rat assessed as increase liver glycogen. Type of assay: functional, organism-based. In short, it runs like this:
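Female Sprague Dawley rats, six weeks old, about 200 g. Food and water removed 6 h before a single ip injection of 5, 15 or 25 mg/kg as the sodium salt in PBS pH 7.2, 0.5 mL/rat. PBS vehicle control, n=3 per group. Liver homogenized in 5% TCA, glycogen precipitated with ethanol, measured with anthrone at 620 nm. Mean ± SEM.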
Regarding `CCN(CC)c1ccc(/C=C2\NC(=O)NC2=O)cc1`, the Activity result was “Dose-dependent effect”.

The values above are taken from ChEMBL document CHEMBL1153493, “The marine natural-derived inhibitors of glycogen synthase kinase-3beta phenylmethylene hydantoins: In vitro and in vivo activities and pharmacophore modeling” (Bioorg Med Chem, 2009).
